The species entered for experiment [1] is Oryctolagus cuniculus. Kind of experiment: Effective concentration in vasorelaxation assay; 0.05-0.3 uM. Type of experiment: functional.
For experiment [2], the species on record is Oryctolagus cuniculus. Kind of experiment: Relative potency for vasorelaxant activity of the compound. The format is functional.
The species entered for experiment [3] is Oryctolagus cuniculus. Kind of experiment: Relative binding potency towards vasorelaxant binding site compared to AP(103-126). The procedure, abridged:
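Varied unlabeled peptide concentrations; started by adding membranes; 30 min at 25 °C. Filtration with ice-cold buffer, then gamma counting. Nonspecific binding measured with 10^-6 M unlabeled reference peptide. Specific binding fitted by nonlinear least squares.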

Experiment [4] relates to Atrial natriuretic peptide receptor 3 (Oryctolagus cuniculus). Kind of experiment: Relative binding potency towards non-vasorelaxant binding site compared to AP(103-126).
Experiment [5] is filed under the species Oryctolagus cuniculus. Kind of experiment: Effective concentration in vasorelaxant assay; 0.05-0.3 uM. Type of experiment: functional.

As to `CC[C@H](C)[C@@H]1NC(=O)[C@H](CCCN=C(N)N)NC(=O)[C@H](CC(=O)O)NC(=O)[C@H]([C@@H](C)CC)NC(=O)[C@H](CCCN=C(N)N)NC(=O)CNC(=O)CNC(=O)[C@H](Cc2ccccc2)NC(=O)[C@@H](NC(=O)[C@H](CO)NC(=O)[C@@H](N)CO)CSSC[C@@H](C(=O)N[C@@H](CC(N)=O)C(=O)N[C@@H](CO)C(=O)N[C@@H](Cc2ccccc2)C(=O)N[C@@H](CCCN=C(N)N)C(=O)N[C@@H](Cc2ccc(O)cc2)C(=O)O)NC(=O)CNC(=O)[C@H](CC(C)C)NC(=O)CNC(=O)[C@H](CO)NC(=O)[C@H](CCC(N)=O)NC(=O)[C@H](C)NC(=O)CNC1=O`, the results for the EC50 in the experiment listed under Oryctolagus cuniculus [1] and in the experiment listed under Oryctolagus cuniculus [2] were 50 nM and 2.3 nM, respectively.

As for `CC[C@H](C)[C@H]1NC(=O)[C@H](CCCN=C(N)N)NC(=O)[C@H](CC(=O)O)NC(=O)[C@@H]([C@@H](C)CC)NC(=O)[C@H](CCCN=C(N)N)NC(=O)[C@H](CSCNC(C)=O)NC(=O)CNC(=O)[C@@H](Cc2ccccc2)NC(=O)[C@H](NC(=O)[C@H](CO)NC(=O)[C@@H](N)CO)CSSC[C@H](C(=O)N[C@@H](CC(N)=O)C(=O)N[C@@H](CO)C(=O)N[C@@H](Cc2ccccc2)C(=O)N[C@@H](CCCN=C(N)N)C(N)=O)NC(=O)CNC(=O)[C@@H](CC(C)C)NC(=O)CNC(=O)[C@H](CSCNC(C)=O)NC(=O)[C@H](CCC(N)=O)NC(=O)[C@@H](C)NC(=O)CNC1=O`, the Relative potency (in the experiment listed under Oryctolagus cuniculus [3]; in experiment [4]) was 0.48 throughout.

On to `CC[C@H](C)[C@H]1NC(=O)[C@H](CCCN=C(N)N)NC(=O)[C@H](CC(=O)O)NC(=O)[C@@H]([C@@H](C)CC)NC(=O)[C@H](CCCN=C(N)N)NC(=O)[C@@H](CSCNC(C)=O)NC(=O)CNC(=O)[C@@H](Cc2ccccc2)NC(=O)[C@H](NC(=O)[C@H](CO)NC(=O)[C@@H](N)CO)CSSC[C@H](C(=O)N[C@@H](CC(N)=O)C(=O)N[C@@H](CO)C(=O)N[C@@H](Cc2ccccc2)C(=O)N[C@@H](CCCN=C(N)N)C(N)=O)NC(=O)CNC(=O)[C@@H](CC(C)C)NC(=O)CNC(=O)[C@@H](CSCNC(C)=O)NC(=O)[C@H](CCC(N)=O)NC(=O)[C@@H](C)NC(=O)CNC1=O`, for which the Relative potency (in the experiment filed under Oryctolagus cuniculus [3]; in experiment [4]) was 0.91 in each case.

For `CC[C@H](C)[C@@H]1NC(=O)[C@H](CCCN=C(N)N)NC(=O)[C@H](CC(=O)O)NC(=O)[C@H]([C@@H](C)CC)NC(=O)[C@H](CCCN=C(N)N)NC(=O)[C@@H](CSCNC(C)=O)NC(=O)CNC(=O)[C@H](Cc2ccccc2)NC(=O)[C@@H](NC(=O)[C@H](CO)NC(=O)[C@@H](N)CO)CSSC[C@@H](C(=O)NCC(=O)N[C@@H](CC(C)C)C(=O)NCC(=O)N[C@@H](CSCNC(C)=O)C(=O)N[C@@H](CC(N)=O)C(=O)N[C@@H](CO)C(=O)N[C@@H](Cc2ccccc2)C(=O)N[C@@H](CCCN=C(N)N)C(N)=O)NC(=O)[C@H](CCC(N)=O)NC(=O)[C@H](C)NC(=O)CNC1=O`, the results for the Relative potency (in the experiment filed under Oryctolagus cuniculus [3]; in experiment [4]) were 0.014 and 3.1, respectively.

With `CC[C@H](C)[C@@H]1NC(=O)[C@H](CCCN=C(N)N)NC(=O)[C@H](CC(=O)O)NC(=O)[C@H]([C@@H](C)CC)NC(=O)[C@H](CCCN=C(N)N)NC(=O)[C@@H](CCSCNC(C)=O)NC(=O)CNC(=O)[C@H](Cc2ccccc2)NC(=O)[C@H](NC(=O)[C@H](CO)NC(=O)[C@@H](N)CO)CSSC[C@H](C(=O)N[C@@H](CC(N)=O)C(=O)N[C@@H](CO)C(=O)N[C@@H](Cc2ccccc2)C(=O)N[C@@H](CCCN=C(N)N)C(N)=O)NC(=O)CNC(=O)[C@H](CC(C)C)NC(=O)CNC(=O)[C@H](CSCNC(C)=O)NC(=O)[C@H](CCC(N)=O)NC(=O)[C@H](C)NC(=O)CNC1=O`, the Relative potency (in the experiment filed under Oryctolagus cuniculus [3]; in experiment [4]) was 0.15 throughout.

For `CC[C@H](C)[C@@H]1NC(=O)[C@H](CCCN=C(N)N)NC(=O)[C@H](CC(=O)O)NC(=O)[C@H]([C@@H](C)CC)NC(=O)[C@H](CCCN=C(N)N)NC(=O)[C@@H](CCS)NC(=O)CNC(=O)[C@H](Cc2ccccc2)NC(=O)[C@@H](NC(=O)[C@H](CO)NC(=O)[C@@H](N)CO)CSSC[C@@H](C(=O)N[C@@H](CC(N)=O)C(=O)N[C@@H](CO)C(=O)N[C@@H](Cc2ccccc2)C(=O)N[C@@H](CCCN=C(N)N)C(N)=O)NC(=O)CNC(=O)[C@H](CC(C)C)NC(=O)CNC(=O)[C@@H](CCS)NC(=O)[C@H](CCC(N)=O)NC(=O)[C@H](C)NC(=O)CNC1=O`, the Relative potency in the experiment listed under Oryctolagus cuniculus [3] turned out to be 0.071; in experiment [4] it was 2.8.

For `CC[C@H](C)[C@H]1NC(=O)[C@H](CCCN=C(N)N)NC(=O)[C@H](CC(=O)O)NC(=O)[C@@H]([C@@H](C)CC)NC(=O)[C@H](CCCN=C(N)N)NC(=O)CNC(=O)CNC(=O)[C@@H](Cc2ccccc2)NC(=O)[C@H](NC(=O)[C@H](CO)NC(=O)[C@@H](N)CO)CSSC[C@H](C(=O)N[C@@H](CC(N)=O)C(=O)N[C@@H](CO)C(=O)N[C@@H](Cc2ccccc2)C(=O)N[C@@H](CCCN=C(N)N)C(N)=O)NC(=O)CNC(=O)[C@@H](CC(C)C)NC(=O)CNC(=O)[C@@H](CO)NC(=O)[C@H](CCC(N)=O)NC(=O)[C@@H](C)NC(=O)CNC1=O`, the Relative potency (in the experiment filed under Oryctolagus cuniculus [3]; in experiment [4]) was 3.2 each time.

For the compound `CC[C@H](C)[C@H](NC(=O)[C@H](CC/N=C(/N)NO)NC(=O)[C@H](CC(=O)O)NC(=O)[C@@H](NC(=O)[C@H](CCN=C(N)N)NC(=O)[C@H](CSCNC(C)=O)NC(=O)CNC(=O)[C@H](Cc1ccccc1)NC(=O)[C@H](CSCNC(C)=O)NC(=O)[C@H](CO)NC(=O)[C@@H](N)CO)[C@@H](C)CC)C(=O)NCC(=O)N[C@@H](C)C(=O)N[C@@H](CCC(N)=O)C(=O)C1SSC[C@@H](C(=O)N[C@@H](CC(N)=O)C(=O)CN[C@@H](CO)C(=O)N[C@@H](Cc2ccccc2)C(=O)N[C@@H](CCCN=C(N)N)C(N)=O)NC(=O)CNC(=O)[C@H](CC(C)C)NC(=O)CNC(=O)[C@H]1N` (stereo in doubt; 9b), the results for the Relative potency (in the experiment filed under Oryctolagus cuniculus [3]; in experiment [4]) were 0.0053 and 2.2, respectively.

In turn, `CC[C@H](C)[C@@H]1NC(=O)[C@H](CCCN=C(N)N)NC(=O)[C@H](CC(=O)O)NC(=O)[C@H]([C@@H](C)CC)NC(=O)[C@H](CCCN=C(N)N)NC(=O)CNC(=O)CNC(=O)[C@H](Cc2ccccc2)NC(=O)[C@@H](NC(=O)[C@H](CO)NC(=O)[C@@H](N)CO)CSSC[C@@H](C(=O)N[C@@H](CC(N)=O)C(=O)N[C@@H](CO)C(=O)N[C@@H](Cc2ccccc2)C(=O)N[C@@H](CCCN=C(N)N)C(N)=O)NC(=O)CNC(=O)[C@H](CC(C)C)NC(=O)CNC(=O)[C@H](CO)NC(=O)[C@H](CCC(N)=O)NC(=O)[C@H](C)NC(=O)CNC1=O` displayed an EC50 in the experiment filed under Oryctolagus cuniculus [5] of 50 nM.

With `CC[C@H](C)[C@@H]1NC(=O)[C@H](CCCN=C(N)N)NC(=O)[C@H](CC(=O)O)NC(=O)[C@H]([C@@H](C)CC)NC(=O)[C@H](CCCN=C(N)N)NC(=O)[C@@H](CSCNC(C)=O)NC(=O)CNC(=O)[C@H](Cc2ccccc2)NC(=O)[C@@H](NC(=O)[C@H](CO)NC(=O)[C@@H](N)CO)CSSC[C@@H](C(=O)N[C@@H](CC(N)=O)C(=O)N[C@@H](CO)C(=O)N[C@@H](Cc2ccccc2)C(=O)N[C@@H](CCCN=C(N)N)C(N)=O)NC(=O)CNC(=O)[C@H](CC(C)C)NC(=O)CNC(=O)[C@H](CO)NC(=O)[C@H](CCC(N)=O)NC(=O)[C@H](C)NC(=O)CNC1=O`, the Relative potency (in the experiment listed under Oryctolagus cuniculus [3]; in experiment [4]) was 4.3 each time.

The values are drawn from ChEMBL document CHEMBL1124339, “Conformationally restricted analogues of atriopeptin(103-125)amide” (J Med Chem, 1989).
